# An excerpt weighted towards active compounds, which were near 2.6% of everything screened.
# SENP8 block-1: human SENP8 protease inhibitors, primary screen, biochemical, fluorescence, Nedd8 protein substrate, uHTS. actives 0.64% (n = 360,000). recombinant SENP8. AID 602440, 2012. inhibition, % at 20 µM; in the data active = inhibition mostly above about 40%, no sharp cut-off; inactive = mostly below about 27%
# Target sequence (Q96LD8 whole entry, looked up): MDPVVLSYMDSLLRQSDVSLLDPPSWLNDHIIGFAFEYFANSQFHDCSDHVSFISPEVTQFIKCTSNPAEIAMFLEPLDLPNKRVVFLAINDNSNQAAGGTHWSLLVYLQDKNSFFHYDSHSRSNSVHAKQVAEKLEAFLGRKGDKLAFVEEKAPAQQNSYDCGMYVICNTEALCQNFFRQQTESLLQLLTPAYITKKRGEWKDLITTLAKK
# SENP6 block: SENP6 protease inhibitors, primary screen, biochemical, luminescence, uHTS; Sentrin-specific protease 6 (Homo sapiens), Q9GZR1; Recombinant SENP6 catalytic domain, aminoluciferin luminescence; inhibition, % at 10 µM; actives 1.8% (n = 330,000); AID 2599, 2010;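 active = inhibition above about 50% at the single tested dose, limit read from the data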;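 also: plate controls were DMSO wells with enzyme for no effect and DMSO wells lacking enzyme for full effect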
# Platelet DG rel: inhibitors of platelet dense granule secretion, primary screen, cell-based, MLPCN, human platelets; human platelet-rich plasma, SFLLRN dense granule ATP release, luminescence; inhibition, %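 (compounds screened at 7.5 µM in platelet-rich plasma)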; actives 0.22% (n = 300,000);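 active = mean replicate score, as percent of positive control, at or above 50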
# SENP1 inh: human SENP1 catalytic domain inhibitors, primary screen, biochemical, FRET, uHTS. recombinant SENP1 catalytic domain, CyPet-SUMO1-YPet FRET cleavage. Sentrin-specific protease 1 (Homo sapiens), Q9P0U3. AID 624204, 2012. inhibition, % at 10 µM. actives 0.21% (n = 360,000);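 active = inhibition at least 30% at 10 µM, raw YFP signal under a set limit, fluorescence ratio 0.5 to 1.5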;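 also: 0% = enzyme with DMSO and 100% = no enzyme wells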
# Target sequence (Q9P0U3 419-644 limits assumed): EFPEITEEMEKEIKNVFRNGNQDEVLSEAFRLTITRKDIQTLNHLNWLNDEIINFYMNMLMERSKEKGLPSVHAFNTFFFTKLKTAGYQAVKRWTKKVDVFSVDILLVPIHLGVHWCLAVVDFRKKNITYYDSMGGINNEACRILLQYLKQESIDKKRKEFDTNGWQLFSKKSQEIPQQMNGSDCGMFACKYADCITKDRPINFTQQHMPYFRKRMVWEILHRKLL
#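 Controls: no-enzyme wells low, DMSO-plus-enzyme wells high control. Test system: human recombinant His6-tagged SENP1 catalytic domain enzyme. Reagent: SFCypet-SUMO1-SFYpet FRET protein substrate, 25 nM final. Doses: one dose per compound, 10 µM, 0.5% DMSO. Detection: FRET, CFP and YFP emission. Timing: 50 min reaction at room temperature.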
# SENP7 inh: SENP7 protease inhibitors, primary screen, biochemical, luminescence, uHTS. Sentrin-specific protease 7 (Homo sapiens), Q9BQF6. recombinant SENP7, Z-RLRGG-aminoluciferin luminescence, 40 min. inhibition, % at 5 µM. actives 1.5% (n = 330,000);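 active = inhibition above about 50% at the single test dose, limit read from the data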;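 also: plate controls were DMSO with enzyme for no effect and no enzyme buffer wells for full effect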
# SENP8 block-2: SENP8 protease inhibitors, primary screen, biochemical, luminescence. inhibition, % at 10 µM. Sentrin-specific protease 8 (Homo sapiens), Q96LD8. actives 1.2% (n = 330,000). purified SENP8, Z-RLRGG-aminoluciferin cleavage; in the data active = inhibition above about 50%
# * hit, by the source's call; nt = no result shown; ! = a repeat was not active.
SMILES,SENP8 block-1,SENP6 block,Platelet DG rel,SENP1 inh,SENP7 inh,SENP8 block-2
CCN(CC)c1ccc(/C=C2\C(=O)NC(=S)N(c3ccc(OC)cc3OC)C2=O)o1,14.4,-0.1,10.3,78.3*,3.3,1.0
Cc1cc(C)cc(N2C(=O)/C(=C\c3ccc(N4CCN(C)CC4)o3)C(=O)NC2=S)c1,27.6,5.2,-2.2,75.7*,-6.3,0.6
CN1CCN(Cc2cc3c(cc2[N+](=O)[O-])OCO3)CC1,-18.0,1.0,-12.0,-5.8,-2.5,0.7
CCOc1ccc2nc(N=Nc3c(O)[nH]c(=O)[nH]c3=O)sc2c1,44.9*,-0.4,3.6,3.1,-1.8,2.5
CCC(=NCCc1ccccc1)c1c(O)[nH]c(=O)[nH]c1=O,13.7,11.0,73.2*,1.2,7.5,6.7
CC(=NCCc1ccccc1)c1c(O)[nH]c(=O)[nH]c1=O,9.0,-19.6,29.6,-0.5,4.2,-3.4
O=CNc1ccc(OP(=O)(Oc2ccccc2)Oc2ccccc2)cc1,10.7,-6.5,-23.3,-0.1,-7.4,-1.7
CC1C(c2cccs2)=[N+]([O-])C(C)(C(=O)c2ccc(Cl)cc2)N1O (stereo not given),28.5,-7.4,0.5,1.3,7.9,-1.1
O=c1[nH]c(=O)n(Cc2ccco2)c(O)c1C=NCc1ccc2c(c1)OCO2,11.9,-6.5,-1.3,-3.0,13.9,7.7
COc1ccc(N2C(=O)NC(=O)/C(=C/c3ccc([N+](=O)[O-])s3)C2=O)cc1,69.2*,13.8,4.5,14.3,11.0,9.9
CCN(CC)c1ccc(C=C2C(=O)N(C)C(=S)N(C)C2=O)o1,18.2,3.4,10.8,87.0*,4.8,4.0
NC(Cc1cc(O)c(O)cc1O)C(=O)O (stereo not given),nt,-33.4,nt,nt,-13.4,6.3
CCC(=NCCC1=CCCCC1)c1c(O)[nH]c(=O)[nH]c1=O,10.9,7.0,6.8,-0.7,-7.5,-3.1
CCN(CC)c1ccc(/C=C/[N+](=O)[O-])cc1,6.4,-28.8,2.6,32.2*,2.9,-1.7
COc1cccc(N2C(=O)NC(=O)/C(=C/c3ccc4c(c3)Cc3ccccc3-4)C2=O)c1,-32.5,-12.2,0.3,-2.3,2.3,-12.5
COc1cccc(N2C(=O)NC(=O)/C(=C/c3ccc([N+](=O)[O-])s3)C2=O)c1,47.5*,44.4,12.0,8.6,5.1,25.3
NCCc1cc(O)c(O)cc1O,36.0*,nt,nt,3.6,nt,nt
O=C1NC(=O)C(=Cc2ccc(N3CCN(C(=O)c4ccccc4)CC3)c([N+](=O)[O-])c2)C(=O)N1,41.0*,7.6,0.0,2.4,-1.5,-4.2
Cc1cc(C)n(-c2ccc(NN=C(C#N)C#N)cc2)n1,22.5,91.8*,1.5,-3.9,89.7*,90.0*
C[C@]12CC(=O)CC1CCC1C2CC[C@@]2(C)C1CC[C@@H]2O (stereo not given in full),9.0,-11.8,0.7,0.9,-16.2,-11.3
CC(=O)Nc1ccc(OC(=O)N(C)c2ccccc2)cc1,14.6,10.6,53.0*,-1.6,0.3,0.9
CNC1(c2ccc(F)cc2)CCCCC1,-1.0,nt,nt,1.9,nt,nt
Oc1ccc2c3c1O[C@H]1[C@@H](O)CC[C@@]4(O)[C@@H](C2)N(CC2CCC2)CC[C@]314,-4.8,-12.0,1.5,32.8*!,-4.4,7.7
COc1ccc(CN2C(=O)NC(=O)/C(=C/c3ccc([N+](=O)[O-])s3)C2=O)cc1,42.9*,33.7,2.3,-0.8,3.3,10.5
COc1ccc(C(=O)NC(=S)N2C[C@H]3C[C@H](C2)c2cccc(=O)n2C3)cc1OC,16.8,8.1,0.6,2.0,-0.1,3.1
SMILES,SENP8 block-1,SENP6 block,Platelet DG rel,SENP1 inh,SENP7 inh,SENP8 block-2
Cc1ccc(/C=C2\C(=O)NC(=S)N(c3ccc(F)cc3)C2=O)o1,-1.7,14.5,3.6,-11.6,4.0,-4.0
Cc1c(N=Nc2c(O)[nH]c(=S)[nH]c2=O)c(=O)n(-c2ccccc2)n1C,21.7,2.6,8.6,2.5,10.2,-4.8
COc1ccc(N2C(=O)NC(=O)/C(=C\c3ccc([N+](=O)[O-])s3)C2=O)cc1,44.2*,18.9,0.7,13.4,13.6,25.7
COc1cc2c(c(OC)c1OC)-c1ccc(SC)c(=O)cc1C(NC(C)=O)CC2 (stereo not given),-3.9,nt,nt,-0.5,nt,nt
CCN(CC)c1ccc(/C=C2\C(=O)NC(=S)N(C)C2=O)o1,30.4,42.1,15.9,86.2*,10.2,18.9
O=Cc1c(C(=O)O)n(Cc2ccccc2Cl)c2ccccc12,5.1,-17.2,-10.0,0.6,-4.8,-2.4
COc1ccc(CN2CCNCC2)cc1,9.5,-6.5,-1.6,-0.9,-8.2,-5.7
C=CCN1CC[C@]23c4c5ccc(O)c4OC2[C@H](O)CC[C@@]3(O)[C@H]1C5 (stereo not given in full),4.0,0.6,nt,-1.9,1.5,2.5
CCN1/C(=C\C=C\C2=[N+](CC)c3ccccc3C2(C)C)C(C)(C)c2ccccc21,18.4,6.7,16.3,64.1*,16.6,24.6
COC(=O)C(O)(c1c[nH]c2ccccc12)C(F)(F)F (stereo not given),17.8,-11.1,-2.6,3.6,6.9,-1.4
CCCC/C(=N/O)c1c(C)[nH]c2ccccc12,12.3,8.4,-1.1,1.5,7.0,5.5
CCC(=O)c1ccc(OC)c(OC)c1,-6.8,-18.6,-1.9,2.3,11.8,-5.3
CC(=O)c1ccc2c(c1)C1C(Cl)C(Sc3ccccc3[N+](=O)[O-])CC1C(C(=O)O)N2 (stereo not given),77.7*,nt,nt,1.4,nt,nt
CCCNC(=O)N1C2CCC1CC(O)(c1cccnc1)C2 (stereo not given),14.1,4.9,-5.2,1.9,-4.7,-4.8
COc1ccc(N2C(=O)/C(=C/c3ccc(N(C)C)o3)C(=O)NC2=S)cc1,37.7,-16.2,-7.8,69.5*,-1.1,1.3
O=C1NC(=O)N(Cc2ccc(F)cc2)C(=O)/C1=C\c1ccc([N+](=O)[O-])s1,50.4*,31.9,4.9,3.6,4.2,17.9
CN1C(=O)C(=Cc2ccc(N3CCCCC3)o2)C(=O)N(C)C1=S,43.2*,-14.9,4.5,88.2*,11.3,1.0
COC(=O)C1=Nc2ccccc2/C1=C\c1c(O)n(C)c(=O)n(C)c1=O,-11.3,-13.1,10.0,-15.7,-0.6,8.3
COc1ccccc1N1C(=O)NC(=O)/C(=C/c2ccc([N+](=O)[O-])s2)C1=O,nt,31.9,5.9,nt,6.5,20.4
CCNc1nc(Cl)nc(NC(C)C)n1,11.2,8.1,55.9*,-0.4,1.8,3.4
